Published values collected from several papers.
Protocols differ between the studies behind these lines.
PIK3CD: Phosphatidylinositol 4,5-bisphosphate 3-kinase catalytic subunit delta isoform (PIK3CD, Homo sapiens, UniProt O00329)

Structure (SMILES) | target | effect on | mode | technique | tested at | endpoint | result
CCCCC(=O)Nc1ccc(-c2ccc3ncn(CCC)c(=O)c3c2)cn1 | PIK3CD | binding | – | competition with immobilised ligand | 0.5 µM | remaining binding | 100%
C=CC(=O)N1CCC([C@@H]2CCNc3c(C(N)=O)c(-c4ccc(Oc5ccccc5)cc4)nn32)CC1 | PIK3CD | enzyme activity | inhibitor | – | 1 µM | inhibition | 11%
Cc1cc(O)c(-c2ccc([C@@H](C)CN(C)C)cc2)c2c1[nH]c(=O)c1sccc12 | PIK3CD | enzyme activity | inhibitor | – | 0.1 µM | inhibition | -6.12%
COc1ccc2[nH]c3c4[nH]c5ccc(OC)cc5c4c4c(c3c2c1)C(=O)NC4=O | PIK3CD | binding | – | – | 1 µM | remaining binding | 64%
C1=C/COCc2cc(ccc2OCCN2CCCC2)Nc2nccc(n2)-c2cccc(c2)COC/1 | PIK3CD | binding | – | – | 0.1 µM | remaining binding | 30%
CC(C)S(=O)(=O)c1ccc2nccc(Nc3ccc4sc(C5CCCC5)nc4c3)c2c1 | Phosphatidylinositol 4,5-bisphosphate 3-kinase catalytic subunit delta isoform, with p85 (PIK3CD, Homo sapiens, UniProt O00329) | enzyme activity | inhibitor | – | 1 µM | activity vs control | 91%
C#Cc1cc(-c2cc(Nc3nc(N[C@@H](C)c4ccc(F)cn4)ncc3Cl)n[nH]2)ccc1C=O | PIK3CD | enzyme activity | inhibitor | – | 0.2 µM | inhibition | 29.3%
CO[C@@H]1[C@H](N(C)C(=O)c2ccccc2)C[C@H]2O[C@]1(C)n1c3ccccc3c3c4c(c5c6ccccc6n2c5c31)C(=O)NC4 | PIK3CD | enzyme activity | inhibitor | – | 1 µM | inhibition | 0%
C[C@H]1CC[C@H](n2c3cnccc3c3cnc(Nc4ccc5c(n4)CCN(C(=O)CO)C5)nc32)CC1 | PIK3CD | cell-free assay | – | – | 1 µM | remaining signal | 87%
